The results in this text go back to the RNAGym collection of RNA variant scans (doi:10.1126/science.aae0568).

First the molecules themselves.
B1: tRNA (parent)
chain: GUUCCGUUGGCGUAAUGGUAACGCGUCUCCCUCCUAAGGAGAAGACUGCGGGUUCGAGUCCCGUACGGAACG

This sample holds only a part of the variants without activity. A value given as a limit tells only on which side of the number the result lay.

Variants of B1 are the subject of this series. The experiment in a line: yeast fitness relative to wild type (ratio to wild type); higher = fitter; tRNA-Arg(CCU), competitive growth, 37 C, YPD. The procedure, abridged:
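Amplicons of the tRNA-Arg(CCU) gene were sequenced, 100-nucleotide paired-end, from the start population and from each end population of a pooled yeast competition. The competition, in six parallel replicates, lasted 24 hours in YPD at 37°C. Fitness relative to wild type was calculated from changes in genotype frequencies. Genotypes had to have ≥ 100 starting reads, and estimates < 0.5 were set to 0.5.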
GUUCCGUUGGCGUAAUGGUAACACGUCUCCCUCCUAAGGAGAAGACUGCGGGUUCGAGUCCCAUGCGGAACG [G23A G63A A65G]: the yeast fitness is 0.524.

For GUUCCGUUGGCGUAAUGGUAACGCGUGUCCCUCCUAAGGAGAACGCUGCGGGUUCGAGUCCCGUGCGGAACG [C27G G44C A45G A65G], the yeast fitness was not above 0.5.

Regarding GUUCCGUUGGCCUAAUGGUCACGCGUCUCUGUCCUAAGGAGAAGACUGCGGGUUCGAGUCCCGUACGGAACG [G12C A20C C30U C31G], the yeast fitness was not above 0.5.

On to GUUCCGUUGGCGUAAUGGUAACGCGUCUCCCUCCUAAGGAGUGGACUCCGGGAUCGAGUCCCGUACGGAACG [A42U A43G G48C U53A], for which the yeast fitness is 0.566.

Consider GUUCCGUCGGCGUCAUGGUAACGCGUCUCCUUCCUAAGGAGAAGACUGCGGGUUCGAGUCCCGUACGGAACG [U8C A14C C31U], for which the yeast fitness was not above 0.5.

In the case of GUUCCGUUGGCGUAAUGGUAACGCGUCUCCCUCCUAAGGAGUAGACUGCGGGUUCGAGUCCCGUACGGAGCG [A42U A70G], the yeast fitness was 1.

GUUCCGUUGGGGUAAUGGUAACGCGUCUCCCUCCUAAGCAGAAGACCGCGGGUUCGAGUCCCGUACGCAACG [C11G G39C U47C G68C]: the yeast fitness was not above 0.5.

On to GUUCCGUUGGCGUAAUGGUACCGCGUCUCCCUCCUAAGGACAAGACUGCGGGUUCGAGUCCCGUACGGAACG [A21C G41C], for which the yeast fitness came out at 0.695.

With GUUCCGUUGGAGUAAUGGUAACGCGUCUCCCUCCUAAGGAGAAGCCUGCGGGUUCGAGUCCCGUACGGAACG [C11A A45C], the yeast fitness worked out at 0.563.

As to GUUCCGUUGGCAUAAUGGUAAGGCGUCUCCCUCCUAAGGAGAAGACUGCGGCUUCGACUCCCGUUCGGAACG [G12A C22G G52C G58C A65U], the yeast fitness stood at 0.53.

For GUUCCGUGGGCGUAAUGGUAUCGCGUCUUCCUCCUAAGGAGAAGACUGCGGGUUCGAGUCCCGUACGCAACG [U8G A21U C29U G68C], the yeast fitness is not above 0.5.

For the variant GUUCCGUUGGCGUAAUGGUAACGCGCCUGCCUCCUAAGGAGAAGACUGUGGGUUCGAGUCCCGUACGGAACG [U26C C29G C49U], the yeast fitness was not above 0.5.

GUUCCGUUGGCGUAAGGGUAACGCGUCUCCCUCCUAAGGCGAAGACUGCGGGUUCGAGUCCCGUACGGAACG [U16G A40C]: the yeast fitness was found to be 0.761.

Regarding GUUCCGUUGGCGUAAGGGUAACGCGUCUCCCUCCUAGGGAGAAGACUGCGGGUUCGAGUCCCGUACGGAACG [U16G A37G], the yeast fitness is 0.673.

For GUUACGUUGGCGUAAUGGUAACGCGUCUCCCUCCUACGGAGAAGACUGCGGGUUCAAGUCCCGUACGUAACG [C4A A37C G56A G68U], the yeast fitness is 0.699.

On to GAUCCGUUGGCGUCAUGGUGACGCGUCUCCCUCCUGAGGAGAAGACUGCGGGUUUGAGUCCCGUACGCAACG [U2A A14C A20G A36G C55U G68C], for which the yeast fitness worked out at 0.595.

In the case of GUUCCGUUGGCGUAUUGGUAAGGCGUCUCCCUCCUAAGGAGAAGACUGCGGGUUCGAGUCCCGUACGGACCG [A15U C22G A70C], the yeast fitness was not above 0.5.

In the case of GUACCGUUGGCGUAAUGGUAACGCCUCUCCCUCCUAAGGAGAAGACUGCGGGUUCGAGUCCCGUACCGAACG [U3A G25C G67C], the yeast fitness is 0.567.

With GUUCCGUUGGCGUAAUGGUCACGCGUCUCCCUCCUAAGGAGCAGACUGCGGGUUCGAGUCCCGUACGGAACG [A20C A42C], the yeast fitness came out at 0.603.

As to GUUGCGUUGGCGUAAUGGUAACGCGUCUCCCUCCUAAGGGGAAGACUACGGGUUCCAGUCCCGUACGGAACG [C4G A40G G48A G56C], the yeast fitness was not above 0.5.

GUUUCGUUGGCGUAAUGGUACCGCGUCUCCCUCCUAAGGAGGAGACUGCGGGUUCGAGUCCCGUACGGAACG [C4U A21C A42G]: the yeast fitness is not above 0.5.

On to GUUCCGUUGGCGUAAUGGUAACGCGUCUCCCUUCUAAGGAGAAGCCUGCGGGUUCGAGUCCCGGACGGAACG [C33U A45C U64G], for which the yeast fitness was not above 0.5.

As for GUUCCGUUGGCGUAAUGGUAACGCGUCUCCCUCAUAGGGAGAAGACUGCGGGUUCGAGUCACGUACGGAACG [C34A A37G C61A], the yeast fitness is not above 0.5.

As for GUUCCAUUGGCGUAAUGGUAACGCGUCUCCCUCCUAAGGAGAAGACUGCGGGUUCGAGUCCGGUACGGAGCG [G6A C62G A70G], the yeast fitness was not above 0.5.

For GUUCCGUUGACGUAAUGGUAACGCGUCUCCCUCCUACGGAGGAGACUGCGGGUUCGAGUCCCGUACGGAACG [G10A A37C A42G], the yeast fitness was not above 0.5.

On to GUACCGUUGGGGUAAUCGUAACGGGUCUCCCUCCUAAGGAGAAGAAUGCGGGUUCGAGUCCCGUACGGAACG [U3A C11G G17C C24G C46A], for which the yeast fitness is not above 0.5.

Consider GUUACGUUGGCGUAAUGGUAACGCGUCUCCCUCCUAAGGAGAAGUCAGCGGGUUCGAGUCCCGUACGGAACG [C4A A45U U47A], for which the yeast fitness is not above 0.5.

In the case of GUUCCAUUGGCGUAAUGGUAACGCGUCUCCCUCCUAAGGAGAAGACUGCCGGUUCGAGUCCCGUACGGAACG [G6A G50C], the yeast fitness was determined as 0.629.

On to GUUCCGUUGGCGUAAUGGUAACGCGGCUAGGUCCUAAGGAGAAGACUGCGGGUUCGAGACCCGUACGGAACG [U26G C29A C30G C31G U59A], for which the yeast fitness came to 0.533.

Regarding GUUCCGUUGGUGUAAAGGUAACGCGUCUCCCUCCUAAGGAGAAGACUGCGGGUUCGAGUGCGGUACGGAACG [C11U U16A C60G C62G], the yeast fitness is not above 0.5.

Regarding GUACCGCUGGCGUAAUGGUAACGCGUGUGCCUCUUAAGGAGAAGACUGCGGGUUCGAGUCCCGUACGGAACG [U3A U7C C27G C29G C34U], the yeast fitness is 0.528.

Consider GUUCCGUUGGCGUAUUGGUAACGCGUCUCCCUCCUAAGGAGAAGUCUGCGGGUUCGAGUCCCGUACGGAACG [A15U A45U], for which the yeast fitness turned out to be 0.593.

As to GUUCCGUUGGCGAAAUGGUAACGUGUCUCCCUCCUAAGGAGAAGACUGCGGGUUCGAGUCCCGUACGGAACG [U13A C24U], the yeast fitness worked out at 0.795.

For GUUCCGUUGGCGUAAUGGUAACGCGUCUCCCUCUUAAGGAGAAGACUGCGGAUUCGAGUCCCGUACGGAACG [C34U G52A], the yeast fitness was found to be 0.618.

Regarding GUUCCGUUGGCGUAAUGGUAACGCGUCUCCCUCGUAAGGAGAAGACUGCCGGUUGGAGUCCCGUACGGAACG [C34G G50C C55G], the yeast fitness came to 0.59.

Consider GUUCCAUUGGCGUAAUGGUAACGCGUGUCCCUCCUCAGGAGCAGACUGCGGGUUCGAGUCCCGUACGGCACG [G6A C27G A36C A42C A69C], for which the yeast fitness is not above 0.5.

As to GUUCCGUUGGCGUAAUGGUAAAGCGCCUCCCUCCUAAGGAGAAGACCGCGGGUUCGGGUCCCGUAAGGAACG [C22A U26C U47C A57G C66A], the yeast fitness was found to be 0.565.
